# Assay outcomes deposited in PubChem by several laboratories.
# Compounds with a hit are over-represented: about 2.1% of the library has one in this group of screens.
# A3A deaminase = human APOBEC3A DNA deaminase inhibition | P31941 | recombinant A3A, FAM/TAMRA ssDNA deamination fluorescence | inhibition, % at 20 µM | actives 0.41% (n = 330,000) | AID 493011;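 active means at least 40% inhibition at 20 µM here, with at most 30% in a related deaminase screen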;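 further: plate controls were A3A with DMSO for no effect and wells lacking A3A enzyme for full effect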
# Target sequence (P31941 whole entry, looked up): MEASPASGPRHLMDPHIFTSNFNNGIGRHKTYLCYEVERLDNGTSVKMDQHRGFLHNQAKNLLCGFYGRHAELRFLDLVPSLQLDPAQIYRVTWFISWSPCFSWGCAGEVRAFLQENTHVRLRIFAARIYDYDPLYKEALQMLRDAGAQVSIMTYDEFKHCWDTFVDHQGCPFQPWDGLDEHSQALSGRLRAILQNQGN
# SUMO Mot1 rescue = inhibitors of SUMOylation pathway: yeast Mot1-301 growth rescue; S. cerevisiae Mot1-301 growth rescue, ATP luminescence, 38.5C; percent above DMSO median, 100 means doubled; growth rescue, % at 18.8 µM; actives 1% (n = 320,000);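 active means every valid replicate shows activation above 250% relative to neutral control wells; inactive means the rest, any valid replicate at or below 250%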;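 further: OY570 slx delta 5 strain wells were the positive control but not used for scaling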
# ASAP1 inh = blocks human ASAP1-stimulated Arf1 GTP hydrolysis. Q9ULH1. GDP FP detection. actives 0.19% (n = 360,000). inhibition, % at 16.5 µM; in the data active means inhibition above about 25%;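 further: 0% = vehicle with enzyme and substrate and 100% = no enzyme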
# Target sequence (Q9ULH1 325-724 limits assumed): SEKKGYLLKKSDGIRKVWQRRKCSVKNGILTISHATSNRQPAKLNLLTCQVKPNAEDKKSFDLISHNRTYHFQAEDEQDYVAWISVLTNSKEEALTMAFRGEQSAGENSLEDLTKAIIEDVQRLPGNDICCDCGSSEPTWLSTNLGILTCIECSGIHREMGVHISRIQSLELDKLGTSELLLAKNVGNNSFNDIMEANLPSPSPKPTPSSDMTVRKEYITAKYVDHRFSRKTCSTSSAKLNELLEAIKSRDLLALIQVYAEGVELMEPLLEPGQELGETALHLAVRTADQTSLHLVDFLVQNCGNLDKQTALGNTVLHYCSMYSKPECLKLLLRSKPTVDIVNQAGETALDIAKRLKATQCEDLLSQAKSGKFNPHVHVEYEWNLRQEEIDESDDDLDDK
# APOBEC3G inh = blocks human APOBEC3G single-stranded DNA deamination | recombinant A3G, ssDNA deamination FAM/TAMRA fluorescence | inhibition, % at 20 µM | actives 0.28% (n = 330,000) | AID 493012;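 active means inhibition of at least 40% at 20 µM, with no more than 30% in the related APOBEC3A deaminase screen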;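 further: plate controls were DMSO wells with A3G for no effect and wells lacking A3G enzyme for full effect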
# Statin myotox sup = suppressors of simvastatin-induced myotoxicity in C2C12 myotubes; ATP luminescence, 48 h; scaled: DMSO 0, geranylgeraniol control 100; rescue of ATP level, % at 7.49 µM; actives 0.78% (n = 330,000);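 active means mean ATP rescue above about 67%, or every replicate alone reaching that limit, limit read from the data, passing the limit was not always enough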;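 further: myotubes were challenged with 10 µM simvastatin during compound exposure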
# ARFGAP1 inhibitor = rat ARFGAP1 inhibition; Q62848; Arfgap1-stimulated ARF1 GTP hydrolysis, GDP FP detection; inhibition, % at 16.5 µM; actives 0.26% (n = 360,000);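 active means inhibition above a per-plate limit, mean inhibition of low control wells plus 3 SD, cut at about 25% in these data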;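 further: 0% = DMSO wells with enzyme and 100% = wells lacking Arfgap1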
#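 system = rat Arfgap1 catalytic domain, aa 1-136 | technique = FP, GDP Alexa 633 tracer displaced from anti-GDP antibody, 620/688 nm | compound = one concentration, 16.5 µM, DMSO 1.26% | medium = HEPES-based buffer, pH 7.5 | timing = compound-enzyme preincubation 20 min, reaction 120 min, detection 60 min, 25 °C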
# * = called active by the depositor; . = no result given; ! = not active in a repeat.
SMILES,A3A deaminase,SUMO Mot1 rescue,ASAP1 inh,APOBEC3G inh,Statin myotox sup,ARFGAP1 inhibitor
Cc1c(C(=O)Oc2cccc3ccccc23)cnn1-c1ccccc1,-1,-10,-1,-3,100*,-6
CSc1nnc(Cc2cc(=O)[nH]c(=O)[nH]2)n1-c1cccc(C)c1,-2,352*,2,-6,.,-6
CC(C)CN(C(=O)CCC(=O)OCC(=O)c1ccc(F)c(F)c1)c1c(N)n(CC(C)C)c(=O)[nH]c1=O,-1,-7,-5,-8,.,-2
COc1ccc(-c2nc(Cn3c(SCc4ccc(C)cc4)nc4ccncc43)c(C)o2)cc1OC,-5,460*,2,-11,-11,-11
Cc1noc(C)c1S(=O)(=O)Nc1ccc2c(c1)CC(=O)N([C@@H](C)CO)C[C@@H](C)[C@H](CN(C)CC1CCCCC1)O2,.,.,.,.,41,.
C[C@@H]1CN([C@@H](C)CO)C(=O)c2cc(N(C)C)ccc2O[C@H]1CN(C)C(=O)NC1CCCCC1,.,.,.,.,14,.
COc1ccc2[nH]cc(C(=O)CNc3nc(C)cs3)c2c1,15,-4,9,12,125*,-5
O=C(CCn1cccc1)NC1CCCc2ccccc21 (stereo not given),2,-10,-12,-2,152*,1
Cc1ccc(C(=O)OCC(=O)Nc2ccc3c(c2)OCO3)cc1S(=O)(=O)N1CCOCC1,-1,-1,16,-3,108*,-3
CC(C)c1ccc2c(c1)CC[C@H]1[C@](C)(CN)CCC[C@]21C,.,.,7,.,-129,5
Cc1nnc(NC(=O)CSc2ncnc3c2cnn3-c2ccccc2C)s1,2,86,-4,1,17,12
Oc1ccccc1-c1cc(-c2ccc3c(c2)OCCO3)n[nH]1,2,-5,28*,6,-40,11
C=CCn1c(=O)[nH]c(=O)c2c(N)c(C(=O)c3ccc(OC)cc3)sc21,.,.,1,.,135*,11
Clc1ccc(C(c2nnnn2C2CCCC2)N2CCN(Cc3ccncc3)CC2)cc1 (stereo not given),-2,-10,-3,-4,3,6
CC1CSc2nc3sc4c(c3c(=O)n21)CCCC4 (stereo not given),-5,2,-11,-6,141*,-5
O=C(C[C@H]1C[C@H]2c3cc(NC(=O)Nc4ccc(C(F)(F)F)cc4)ccc3O[C@H]2[C@@H](CO)O1)NCc1ccc2c(c1)OCO2,.,.,.,.,5,.
NC1=NC(=Nc2ccccc2)c2ccccc21,-2,134,-1,-5,134*,2
COc1ccc2c(Cl)c(-c3nnc(SCC(=O)c4ccccc4)n3C)sc2c1,-2,-7,8,-2,116*,-11
COc1cc(/C=C/C(=O)OCC(=O)Nc2cc(S(=O)(=O)N3CCOCC3)ccc2Cl)cc(OC)c1OC,0,-18,-2,-4,109*,4
COc1ccc(C)cc1NC(=O)CC1COc2ccccc2O1 (stereo not given),1,-11,2,-2,-2,6
Cc1ccc(NC(=O)COc2ccc(S(=O)(=O)N3CCOCC3)cc2)cc1,3,8,2,-1,152*,-9
CCOc1ncccc1C(=O)OCC(=O)Nc1cccc(S(N)(=O)=O)c1,1,-17,-10,2,5,-13
C[C@@H]1CN([C@H](C)CO)S(=O)(=O)c2ccc(C#Cc3cccnc3)cc2O[C@H]1CN(C)C(=O)CN(C)C,.,.,.,.,-1,.
CNC[C@@H]1Oc2ncc(-c3ccccc3C)cc2C(=O)N([C@H](C)CO)C[C@H]1C,.,.,.,.,0,.
C[C@@H]1CN([C@@H](C)CO)C(=O)c2cc(NC(=O)c3ccncc3)ccc2O[C@@H](C)CCCCO[C@H]1CN(C)Cc1ccc(C(F)(F)F)cc1,.,.,.,.,116*,.
SMILES,A3A deaminase,SUMO Mot1 rescue,ASAP1 inh,APOBEC3G inh,Statin myotox sup,ARFGAP1 inhibitor
CCCC#Cc1cnc2c(c1)C(=O)N([C@@H](C)CO)C[C@@H](C)[C@@H](CN(C)C(=O)NC1CCCC1)O2,.,.,.,.,-21,.
NS(=O)(=O)c1cc2c(cc1Cl)NC(C1C[C@H]3C=C[C@@H]1C3)NS2(=O)=O (stereo not given in full),-5,563*!,-7,-8,14,-3
CCC(=O)Nc1ccc2c(c1)C(=O)N(C)C[C@H](OC)[C@@H](C)CN(C(=O)c1ccccc1F)[C@H](C)CO2,.,.,.,.,-7,.
O=C(O)c1ccccc1NS(=O)(=O)c1cccc(C(F)(F)F)c1,2,-14,-11,-2,16,8
Cc1c2cnn(CC(=O)O)c(=O)c2c(C)n1Cc1ccccc1,-1,11,-5,-8,2,-1
CC(C)C1OC(CCc2ccccc2)Cc2[nH][nH]c(=O)c21 (stereo not given),.,.,-8,.,.,-3
CC(C)C[C@H](NC(=O)c1[nH]cnc1C(=O)Nc1ccc(CNC(=O)OC(C)(C)C)cc1)C(=O)OCc1ccccc1,-2,325*,1,-3,-2,16
O=C1C[C@@H]2c3c(cccc3CN1Cc1ccc(Cl)cc1)C[C@@H](O)[C@H]2O,.,.,-6,.,119*,2
CCNc1nc(NCC)nc(N(n2cnnc2)S(=O)(=O)c2ccc(C)cc2)n1,-1,310*,11,-1,.,17
CCC(OC(=O)c1cccs1)C(=O)NCc1ccco1 (stereo not given),0,185,1,-3,102*,6
C[C@@H]1CN([C@H](C)CO)C(=O)Cc2cc(NC(=O)Nc3cccc4ccccc34)ccc2O[C@H]1CN(C)Cc1ccccc1,.,.,.,.,73*,.
O=C(C[C@H]1C=C[C@H](NC(=O)C2CC2)[C@@H](CO)O1)NCc1ccncc1,.,.,.,.,-3,.
CC(C)NC(=O)N1C[C@@H]2[C@H](c3ccccc31)[C@@H](CO)N2C(=O)c1ccccn1,.,.,.,.,-21,.
O=C(C=C1SCCS1)/C=C/c1ccco1,60,-2,-2,33,.,-3
C[C@H]1CN([C@@H](C)CO)S(=O)(=O)c2ccc(C3=CCCCC3)cc2O[C@H]1CN(C)C(=O)C1CC1,.,.,.,.,12,.
C[C@H](CO)N1C[C@H](C)[C@@H](CN(C)C(=O)c2cnccn2)Oc2cc(C#CC3CC3)ccc2S1(=O)=O,.,.,.,.,-9,.
Cc1cc(Oc2ccccc2)nc(-c2ccccc2O)n1,2,7,10,-1,104*,-13
O=C(N/N=C/c1cccc(OCc2ccccc2)c1)c1cccs1,1,8,-1,0,2,3
